This is an account of results in the EternaBench riboswitch data.

The test system of this series is MS2 coat protein. In words: apparent Kd, MS2 coat protein; higher = weaker binding; RNA-MaP array; FMN 200 µM where present. In short, it runs like this:
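Green signal from SNAP-549-labelled MS2 coat protein was normalised to red-channel RNA signal and to the median Fmax of control clusters. The protein was titrated from 0.7 or 1.5 nM, doubling to 3 µM, without and then with constant ligand, over designs transcribed by stalled E. coli RNA polymerase on Illumina sequencing-chip clusters, in 100 mM Tris-HCl pH 7.5, 80 mM KCl, 4 mM MgCl2, BSA, DTT, yeast tRNA and Tween-20. The apparent Kd is the median of filtered per-cluster binding-curve fits.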

[1] abbreviates: designed as: OFF switch for flavin mononucleotide, no ligand.
[2] abbreviates: ligand present: flavin mononucleotide, designed as: OFF switch for flavin mononucleotide.
Where [3] appears, read: designed as: ON switch for flavin mononucleotide, no ligand.
The mark [4] stands for this setting: ligand present: flavin mononucleotide, designed as: ON switch for flavin mononucleotide.

Turning to “GUGUACAGAGGAUAUACAGGAGCAUGGAAACAUGCAACCUCACAUGAGGAUCACCCAUGUAGAAGGCUGUACAC”, the apparent Kd – broadly, the concentration giving half-maximal binding under the conditions of the assay – runs as follows: under setting [1], 154 nM; under setting [2], 81.3 nM.

As for “AGCUACGUUUCGUAGCAGUGUCAUCGAGAAGGCCUCAUAACAUGAGGAUCACCCAUGUUUGCAUGGGAGGAUAUCGAUGAUACA”, the “apparent Kd” value under setting [3] was determined as 206 nM and the “apparent Kd” value under setting [4] worked out at 56.4 nM.

As to “GCUGCGCGAGGAUAUGCGGUUUGCGCUGUGGCCCGUGGCGUACAUGAGGAUCACCCAUGUAGAAGGCGUGUGGG”, the “apparent Kd” value is, setting by setting: under setting [1], 22.9 nM; under setting [2], 23.3 nM.

Regarding “GCAAAGCCUGACAUGAGGAUCACCCAUGUUAGAUUGUUAUGUCAGGAUAUUGUCUAGAAACUAGACAAGAAGGGAUGCUUUGCU”, the “apparent Kd” value under setting [3] came to 421 nM and the “apparent Kd” value under setting [4] is 25.3 nM.

Turning to “AGCUGGUGACAGCAUCCAUCAAAACAUGAGGAUCACCCAUGUAGAAGGCUGUACGGUUACCGUACAGAGGAUAUACAAUGAUGC”, the “apparent Kd” value under setting [1] is 13.8 nM and the “apparent Kd” value under setting [2] came out at 31.8 nM.

On to “ACGGAACAUGAGGAUCACCCAUGUAUCUGAGAUAUGGUCUCGCAGGAUAUUCAGAGAAGCCAAUCGGAGAAGGGUGACACCAAA”, for which the “apparent Kd” value under setting [3] was determined as 36.6 nM and the “apparent Kd” value under setting [4] is 19.6 nM.

With “UUGGACCUCGUAGGAUAUGUAGGAUAUUCCUACAUGAGGAUCACCCAUGUUGACAUGGAAGAAGGACAGAAGGACGAUGUCCAU”, the “apparent Kd” value is, setting by setting: under setting [3], 311 nM; under setting [4], 5.32 nM.

With “CCGACGAAAGUCGAACGAUGUAGCAGAAGGACAUGAGGAUCACCCAUGUCAGCUGUAACAGCCAUGUAGGAUAUGCUACAUCGU”, the “apparent Kd” value was found to be 4.28 nM under setting [1] and 5.85 nM under setting [2].

On to “AAAACAUACCGAGGAUAUUCAUUUAAUAAAUAAACAUGAGGAUCACCCAUGUGGCAAAAGCCUAGGGAGAAGGCGGAAUGCUAA”, for which the “apparent Kd” value runs as follows: under setting [3], 33.4 nM; under setting [4], 26.5 nM.

Take “AGUCAUACAGGAUAUACAUGAGGAUCACCCAUGUUUAUCCUAAAAUAAAAAACCUCAUGUAGAAGGGUAUGACA”: the “apparent Kd” value by setting is: under setting [1], 19.4 nM; under setting [2], 13.5 nM.

For “CAGCGAUAGCUGAACAAUCUAUCUGAGGAUAUUCAUGAUAAACAUGAGGAUCACCCAUGUAAUUGGGAGAAGGCAGAUAGAUUG”, the “apparent Kd” value is 441 nM under setting [3] and 19.3 nM under setting [4].

On to “CUGAGCAAUCAAGGAUAUCACGUCGAUUAGACGUGAGAAGGUGAUCAUCACAUGAGGAUCACCCAUGUGUUACAUGGAGCUCAG”, for which the “apparent Kd” value reads like this: under setting [3], 1170 nM; under setting [4], 218 nM.

Turning to “CCCGAGUUAGGAUAUCGGACCGGUCCGCGCGGACUGGCAAUUGAGAAGGAACAUGAGGAUCACCCAUGUGAGUA”, the “apparent Kd” value runs as follows: under setting [1], 25.5 nM; under setting [2], 52.3 nM.

In the case of “GCGUGGAUAGCAGGAUAUAUGUUUCCUACAUGAGGAUCACCCAUGUAGGUGAUCAGCCGAGAAAAGUAGAAGGGCUAUCCAUGC”, the “apparent Kd” value under setting [3] came to 16 nM and the “apparent Kd” value under setting [4] came to 13.4 nM.

Turning to “GGGCCGUAGUAGAAGGGAUAUACGUUAGGUAUAUCAGGAUAUACAUGAGGAUCACCCAUGUUCUAACAGUGAUAGUCCUCCCUA”, the “apparent Kd” value was determined as 19.8 nM under setting [1] and 55.4 nM under setting [2].

Take “UAUACUUACGAAGGAUAUGGUUACAUGAGGAUCACCCAUGUAUGUAUAUUGAUCUUGUAUUUUAACCAGAAGGUCGUGAGUAUA”: the “apparent Kd” value was determined as 143 nM under setting [1] and 114 nM under setting [2].

With “AGGUCGUGAGGAUAUCGUCCCGUGAGCAGUAGUUGCGCGGGUGAGAAGGCACAUGAGGAUCACCCAUGUCAUCC”, the “apparent Kd” value reads like this: under setting [1], 24.9 nM; under setting [2], 74.4 nM.

As for “UGUGCGUUGAUCUUCGAUCGGAGUACAUGAGGAUCACCCAUGUAGGAUAUUCAAAGACGCAGAUAGAAGAAGGACAUCGGAUUA”, the “apparent Kd” value was 13.2 nM under setting [1] and 11.1 nM under setting [2].

On to “CCUCAUGGUCGAGGAUAUAUAACGUGGAACGUAAUAGAAGGCGACAUGAGGAUCACCCAUGUAGCGUCCACUGGAGUCGCGCGG”, for which the “apparent Kd” value reads like this: under setting [1], 119 nM; under setting [2], 62.2 nM.

Turning to “AGUAACAGAGGAUAUACUGUUUUAUGUGUUUAUUGUUUUAAACAUGAGGAUCACCCAUGUAGAAGGCUGAAUAA”, the “apparent Kd” value reads like this: under setting [1], 30.9 nM; under setting [2], 26.9 nM.

As to “UGUCGGAGCAAAGGAUAUUACAUGAGGAUCACCCAUGUAUGAACCAAUAGCUGGAAACAGCAAUGUAAGAAGGCUGCUCCGACA”, the “apparent Kd” value came to 4.79 nM under setting [1] and 5.81 nM under setting [2].

On to “UAAUUAAGUGUGAGGAUAUGCUGGUCCUUGGAUCAGCAGAAGGCACAUGAGGAUCACCCAUGUAAAUUAUUUAU”, for which the “apparent Kd” value runs as follows: under setting [1], 103 nM; under setting [2], 437 nM.

On to “GUAACAUGAGGAUCACCCAUGUCGUGCUAGAUGAGUUCUAGUGAGGAUAUACAUGGUAAAUAACUGUAGAAGGUGCUGGGUACA”, for which the “apparent Kd” value runs as follows: under setting [3], 192 nM; under setting [4], 229 nM.

As for “GCGUUGUUGUAGAAGGUACAUGAAUACUUUUAAUACCUCAAGUAACAUGAGGAUCACCCAUGUAGUAAGGAUAUACAUGAACGC”, the “apparent Kd” value by setting is: under setting [3], 35.4 nM; under setting [4], 30.2 nM.

“GCCUCGCUGUGAGGAUAUUACGCCUACCGGCAAAAUGCGGUUUCAGGUCCGUAAGAAGGCACAUGAGGAUCACCCAUGUAAGAA”: the “apparent Kd” value reads like this: under setting [1], 26.7 nM; under setting [2], 213 nM.

“AUACUCAUGUAAGGAUAUGCAGCCGUCUCGGCUGCAGAAGGUACUAUAAUACAUGAGGAUCACCCAUGUCUCUCGCAUUGCGAG”: the “apparent Kd” value under setting [3] stood at 562 nM and the “apparent Kd” value under setting [4] was 93.7 nM.

As to “GAUACACAUGAGGAUCACCCAUGUCGUAUGACAUGAGGAUAUGUACAGACUUCGGUCUGUACAGAAGGCAUGUGUC”, the “apparent Kd” value was determined as 115 nM under setting [3] and 199 nM under setting [4].

Turning to “UAGAUGUGAGGAUAUGGUAAAGAUAGAAUGAUGAAAGAACUCCAGAAGGCACAUGAGGAUCACCCAUGUAGAUG”, the “apparent Kd” value is, setting by setting: under setting [1], 26.9 nM; under setting [2], 55 nM.

Consider “UCCUUGUCCUGAGGAUAUCCGCGGUUCCCAAAAGGAGAAGGCAGGACAUGAGGAUCACCCAUGUACCCAGAAAACGUACAGAGU”, for which the “apparent Kd” value came out at 44.7 nM under setting [1] and 162 nM under setting [2].

Consider “AGGAGAAAUGUAGGAUAUGGGCGGGUAUAUGGGCAAAGCGCAUAUACCCGCCCAGAAGGACAUGAGGAUCACCCAUGUUUCCCU”, for which the “apparent Kd” value by setting is: under setting [1], 12.2 nM; under setting [2], 13.3 nM.

Turning to “UGAGUGCUGCGAGGAUAUACAUGAGGAUCACCCAUGUAAAUGUGUGAGGCUUUGCCUCACACAAUGUAGAAGGCGCAGUACUCU”, the “apparent Kd” value amounted to 14.5 nM under setting [1] and 17.2 nM under setting [2].

Take “CCUAUGUGAGGAUAUCACUGGUCUUCUCACUGGAUGAUUAGUGAGAAGGCACAUGAGGAUCACCCAUGUCGGUG”: the “apparent Kd” value is 656 nM under setting [1] and 451 nM under setting [2].

For the sequence “GUUUUUCCUCAUGUACAUGAGGAACAUGAGGAUCACCCAUGUAGAAGGAAUUCCCUUAAAUUAAGUUAGGAUAUACAUAUAUUU”, the “apparent Kd” value reads like this: under setting [1], 107 nM; under setting [2], 77.4 nM.

Regarding “UUCAAGUUGCGAGGAUAUCGUGUUAACAUGAGGAUCACCCAUGUAAAGGUAUAUUAAAUUAUCUUCGAGAAGGCGCUUAAUGUA”, the “apparent Kd” value came to 22.6 nM under setting [3] and 20.3 nM under setting [4].

On to “GACAUGAGGAUCACCCAUGUACAUGAGGAUCACCCAUGUUCUGAGGAUAUAGAUGAGGAUCACCUCUAGAAGGCAGCGCGCGCG”, for which the “apparent Kd” value by setting is: under setting [1], 251 nM; under setting [2], 202 nM.

Turning to “CAUGUUAUACAGGAUAUCCGUAUGUAAUUCGUCGGAGAAGGGUAUACAUGAGGAUCACCCAUGUAUUCCUAGCU”, the “apparent Kd” value runs as follows: under setting [1], 16.1 nM; under setting [2], 20.8 nM.
